Compounds with a hit are over-represented: about 5.5% of the library has one in this group of screens.
PostGolgi yeast = growth inhibition of a yeast mutant, post-Golgi transport screen; post-Golgi transport phenotypic cell assay; inhibition, % at 10 µM; 0.9% of 98,000 active;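 note: yeast cells grown in 1536-well plates; yeast grown about 18 h at 30C before absorbance read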
tolC growth inh = blocks growth of E. coli BW25113 tolC mutant. growth inhibition, % at 10 µM (by protocol). OD615. AID 573. 2.2% of 65,000 active;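 active = growth inhibition at or above a cutoff equal to the mean over every tested compound plus 3 SD, cut at about 60% in these data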;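 note: growth measured after 20 h incubation at 37 °C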
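Test system – E. coli BW25113 ΔtolC::kan, tolC deletion mutant strain · Detection – OD at 615 nm · Buffer or medium – LB with kanamycin 50 µg/mL · Times – 20 h compound exposure of bacteria at 37 °C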
E coli WT exp = growth inhibitors of E. coli BW25113 wild type. OD600 absorbance. growth inhibition, % at 100 µM. 0.15% of 98,000 active. AID 710;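 active = growth inhibition above about 50% at one test dose, limit read from the data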;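 note: growth measured after 20 h incubation at 37 °C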
PostGolgi ctrl = inhibits growth of the yeast control strain; inhibition, % at 10 µM; 5% of 98,000 active; AID 738; efflux-deficient yeast background strain, growth absorbance A615, 16 h
PLAP activator = activates human placental alkaline phosphatase; 1.2% of 96,000 active; P05187; activation fold at 20 µM; purified PLAP enzyme, luminescent substrate read-out; hits give high values; AID 696; in the data active = activation fold above about 2
Target sequence (P05187 whole entry, looked up): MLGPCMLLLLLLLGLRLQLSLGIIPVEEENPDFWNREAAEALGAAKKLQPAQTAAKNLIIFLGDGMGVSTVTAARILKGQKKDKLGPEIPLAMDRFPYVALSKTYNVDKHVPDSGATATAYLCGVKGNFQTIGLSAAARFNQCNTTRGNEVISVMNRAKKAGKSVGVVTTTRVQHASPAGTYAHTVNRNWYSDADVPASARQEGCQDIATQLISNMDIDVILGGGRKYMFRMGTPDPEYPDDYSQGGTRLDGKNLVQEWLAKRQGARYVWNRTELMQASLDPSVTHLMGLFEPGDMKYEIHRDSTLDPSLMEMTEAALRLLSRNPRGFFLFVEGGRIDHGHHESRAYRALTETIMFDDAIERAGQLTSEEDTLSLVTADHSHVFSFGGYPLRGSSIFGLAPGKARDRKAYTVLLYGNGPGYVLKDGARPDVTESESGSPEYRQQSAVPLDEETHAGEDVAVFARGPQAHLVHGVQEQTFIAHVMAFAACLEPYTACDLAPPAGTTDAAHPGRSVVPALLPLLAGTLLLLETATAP
HePTP inhibitor = inhibitors of human HePTP phosphatase; AID 521; inhibition, % at 20 µM; 0.64% of 110,000 active; recombinant HePTP phosphatase activity, OD absorbance; P35236; in the data active = inhibition above about 50%;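 note: plate controls were vehicle for no effect and reference inhibitor for full effect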
Numbers without * were called inactive; . = no result given. Cut-off read from the data, not from the text of the source, unless noted: active = inhibition above about 30%; inactive = the rest.

SMILES	PostGolgi yeast	tolC growth inh	E coli WT exp	PostGolgi ctrl	PLAP activator	HePTP inhibitor
CCOC(=O)c1[nH]nc2c1C(=O)N(c1ccc(Br)cc1)C2=O	.	.	.	.	.	30
Cc1ccc(Cl)cc1N1CCN(Cc2nnnn2Cc2ccco2)CC1	4	65*	-15	38*	1.6	0
O=C(OCC(=O)N1CCCC1)c1cncc(Br)c1	1	-13	1	-3	1	14
N#CC(c1ccccc1)c1ccc2c(C(F)(F)F)cc(C(F)(F)F)nc2n1 (stereo not given)	5	.	-1	51*	1	.
O=S(=O)(Nc1ccc(-c2nc3cccnc3s2)cc1)c1ccc(Cl)s1	20	.	-4	48*	1.5	.
O=C(Nc1ccc(Br)cc1)Nc1cccc(Cl)c1	.	.	.	.	.	-1
O=C(NCc1ccc(Cl)cc1)C(=O)NC1CCCCC1	.	.	.	.	.	-6
COc1c(Cl)cc(-c2noc(C)c2C(=O)NCCc2ccc(C)cc2)cc1Cl	2	.	1	37*	0.8	.
CCCOc1cccc(-c2cc(C(=O)NNC(=S)NCC)c3ccccc3n2)c1	-3	.	-12	-1	2.2*	.
Brc1ccc(/C=N/c2nc3c(s2)CCCC3)cc1	.	.	.	.	.	4
CN(Cc1nc(-c2ccncc2)no1)S(=O)(=O)c1ccc(Br)cc1	-7	8	-4	31*	1.4	2
COc1ccc(Oc2cn[nH]c2-c2ccc(O)cc2O)cc1	4	94*	22	8	2.2*	1
CC(C)c1nnc(NC(=O)c2sc3ccccc3c2Cl)s1	12	.	10	34*	1.2	.
O=c1c2c(-c3cccs3)csc2ncn1/N=C/c1ccc(OC(F)F)cc1	2	.	-5	12	0.9	.
COc1ccccc1C(=O)Oc1ccc(C(C)C)cc1	0	.	0	39*	1	.
C=CCNc1nc(-c2cccc(OC)c2O)nc2ccccc12	-3	15	-4	17	0.9	11
Nc1c(C(=O)OCC2CCCO2)c2nc3ccccc3nc2n1C1CCCC1 (stereo not given)	9	41	11	48*	1.7	-9
O=C(C1CCC1)N1CCc2cc(S(=O)(=O)NCc3ccccn3)ccc21	-4	.	-1	2	1.4	.
Oc1ccc(Br)cc1/C=N/n1cnc2ccccc21	3	4	2	32*	1.1	5
Brc1ccccc1-c1nnc(CSc2nnnn2-c2ccccc2)o1	3	25	-20	28	2.1*	6
Cc1ccc(C(=O)CSc2nc3cc(S(=O)(=O)N4CCOCC4)ccc3o2)cc1	-7	30	-7	39*	1.7	-12
Cc1ccc(NC(=O)c2ccc(-c3nn(C)c(=O)c4ccccc34)cc2)cc1	3	.	-3	-3	0.8	.
O=C1c2ccccc2NC(c2ccc(F)cc2)N1c1ccc(Cl)cc1 (stereo not given)	.	.	.	.	.	-20
CCOC(=O)n1c(=O)n(Cc2ccc(Cl)cc2Cl)c2ccccc21	-11	.	-10	34*	1.2	.
CC12C=CC(O1)C1C(=O)N(c3ccccc3)C(=O)C12 (stereo not given)	.	.	.	.	.	5
SMILES	PostGolgi yeast	tolC growth inh	E coli WT exp	PostGolgi ctrl	PLAP activator	HePTP inhibitor
CCOC(=O)c1c(NS(=O)(=O)c2cccc(OC)c2)sc2c1CCC2	-13	79*	8	24	1.3	8
Cc1ccc(N=C2NC(=O)/C(=C/c3ccc(O)c([N+](=O)[O-])c3)S2)cc1Cl	.	.	.	.	.	102*
O=C(Oc1c(CN2CCOCC2)cc(Cl)c2cccnc12)c1ccc(F)cc1	-3	26	18	12	2*	-1
CCOc1ccccc1C1N(c2ccc(OC)cc2)C(=O)C2CCCN21 (stereo not given)	-2	-1	-2	34*	1.6	3
CC(C)Oc1ccc(C(=O)N2CCCc3ccccc32)cc1	-5	58	-1	31*	1.7	0
COc1ccc(C(NC(=O)c2ccccc2)c2ccc3cccnc3c2O)cc1 (stereo not given)	.	.	.	.	.	-2
Cc1cccc(S(=O)(=O)Nc2nc3ccccc3nc2NCc2ccco2)c1	-2	75*	-3	14	1.1	13
O=[N+]([O-])c1ccc(NC(=S)Nc2ccccc2)c(O)c1	.	.	.	.	.	6
O=C(Oc1nsnc1N1CCOCC1)N(c1ccccc1)c1ccccc1	15	29	-24	30*	1.4	4
O=C(NCc1ccccc1)c1ccc(-c2ccc(F)cc2)o1	0	.	3	31*	1	.
CC(=O)N1CCN(c2ccc(NC(=O)c3cc(I)ccc3Cl)cc2)CC1	.	.	.	.	.	-4
Cc1ccc(S(N)(=O)=O)cc1NC(=O)c1ccc(C(C)(C)C)cc1	.	.	.	.	.	-12
O=C(O)CCN1C(=O)/C(=C/c2cn(-c3ccccc3)nc2-c2ccc(Br)cc2)SC1=S	.	.	.	.	.	101*
COc1ccc(C2CC(c3ccc(F)cc3)=NN2c2ccccc2F)cc1OC (stereo not given)	.	.	.	.	.	-3
CNC(=S)N1N=C(c2ccc(C)cc2)CC1c1ccc(Cl)cc1 (stereo not given)	-2	.	-15	44*	1.1	.
Cc1ccc(/C=C(/NC(=O)c2ccccc2I)C(=O)O)o1	.	.	.	.	.	9
O=C(Nc1cc(S(=O)(=O)N2CCOCC2)ccc1Cl)C(=O)c1c(-c2ccccc2)cc2ccccn12	93*	.	-10	100*	1.3	.
Cc1c(C(=O)Nc2ccc(Oc3ccccc3)cc2)sc2nc3n(c(=O)c12)CCC3	15	.	-17	31*	1.1	.
COc1cc(C=NCC2(c3ccccc3)CCCC2)ccc1OC(C)=O	.	.	.	.	.	-2
COc1ccc(S(=O)(=O)NCc2ccccn2)cc1	-6	.	8	-6	0.9	.
Cc1cccnc1Nc1nc(-c2ccc(O)cc2O)cs1	-1	100*	10	59*	1.5	12
CCCCNCCCCOc1ccc(C)cc1	.	.	.	.	.	4
COc1ccc(C(=O)OCCCN2C(=O)c3ccccc3C2=O)cc1	.	.	.	.	.	-8
O=C(CN1CCOCC1)N(c1ccccc1)c1ccc2ccccc2c1	28	.	1	12	1.5	8
COc1ccc(O)c(/C=N\NC(=O)CCn2nnc3ccccc32)c1	-4	.	16	9	2.1*	.
SMILES	PostGolgi yeast	tolC growth inh	E coli WT exp	PostGolgi ctrl	PLAP activator	HePTP inhibitor
O=C(CCc1ccccc1)Nc1cccc(Cl)c1Cl	.	.	.	.	.	1
O=C(Nc1ccc(Cl)cc1Cl)C1CCC(=O)N1Cc1ccccc1Cl (stereo not given)	-5	.	2	14	1.1	.
O=C(NC(=S)Nc1ccc2oc(-c3ccccc3)nc2c1)c1ccccc1	.	.	.	.	.	103*
c1ccc(CN2CCN(c3nc(-c4ccccc4)nc(-n4ccnc4)n3)CC2)cc1	48*	65*	-5	77*	1.3	-4
O=C1c2ccccc2C(=O)c2c1cccc2S(=O)(=O)Nc1ccc(Cl)cc1	.	.	.	.	.	-2
N/C(=N/O)c1nc(N2CCCC2)nc(N(c2ccccc2)c2ccccc2)n1	0	72*	-12	17	1.4	11
O=C(NCc1ccco1)c1ccc2c(c1)C(=O)N(Cc1ccccc1)C2=O	-4	14	4	44*	1	7
c1ccc(-n2nnnc2SCc2nn[nH]n2)cc1	.	.	.	.	.	-12
CCn1c(SCC(=O)N2CCCc3ccccc32)nnc1-c1cccs1	-9	-8	-1	-10	0.8	11
O=C(COC(=O)c1ccc2ccccc2c1)Nc1ncc(C(F)(F)F)cc1Cl	-7	.	-7	4	1.1	.
O=[N+]([O-])c1ccc(-c2nc(-c3cccs3)c(-c3cccs3)[nH]2)cc1	17	.	-7	60*	0.7	.

Compound activity deposited in PubChem BioAssay by several laboratories.
